# Assay results as given in publication PMC8668982 (The Journal of Biological Chemistry, 2021).
# Where a chain is given by its changes, count along the chain named.
# Columns and labels:
# [1] = target: T1, TnIYD (Thermotoga neapolitana, UniProt B9K712); test: Catalytic dehalogenation, steady-state kinetics; type: biochemical; conditions: for Km / kcat: substrate of TnIYD
# T1 sequence (B9K712 1-186): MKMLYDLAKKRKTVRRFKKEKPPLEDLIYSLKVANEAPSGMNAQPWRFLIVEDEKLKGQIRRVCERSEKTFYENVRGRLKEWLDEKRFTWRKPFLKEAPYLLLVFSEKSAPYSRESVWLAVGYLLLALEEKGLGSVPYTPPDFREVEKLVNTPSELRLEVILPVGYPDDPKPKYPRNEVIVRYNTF
# [2] = target: T1, TnIYD; test: Active site ligand binding by quenching of FMNox fluorescence, wild-type TnIYD
# [3] = tested on: IYD from mesophiles; conditions: cited from earlier work
# [4] = target: T2, TnIYD M41K (Thermotoga neapolitana, UniProt B9K712, M41K); test: Active site ligand binding by quenching of FMNox fluorescence, M41K variant
# T2 sequence (B9K712 1-186 M41K): T1 sequence (B9K712 1-186) with M41K
# Method in brief: (§1)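 C-terminal His6-tagged T. neapolitana IYD variants, made by mutagenesis, were expressed in E. coli Rosetta2 and purified on Ni-NTA. They were incubated with ~300 μM FMN and quantified by bound-FMN A450. Excitation was 450 nm and emission 516–526 nm. Dilution-corrected F/F0 versus ligand was fit to a two-state binding isotherm.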
# [5] = target: T3, TnIYD Y112A (Thermotoga neapolitana, UniProt B9K712, Y112A); test: Active site ligand binding by quenching of FMNox fluorescence, Y112A variant
# T3 sequence (B9K712 1-186 Y112A): T1 sequence (B9K712 1-186) with Y112A
# Method in brief: as §1
# [6] = target: T4, TnIYD M41F (Thermotoga neapolitana, UniProt B9K712, M41F); test: Active site ligand binding by quenching of FMNox fluorescence, M41F variant
# T4 sequence (B9K712 1-186 M41F): T1 sequence (B9K712 1-186) with M41F
# Method in brief: as §1
# [7] = target: T5, TnIYD M41A/Y112A (Thermotoga neapolitana, UniProt B9K712, M41A/Y112A); type: binding
# T5 sequence (B9K712 1-186 M41A/Y112A): T1 sequence (B9K712 1-186) with M41A, Y112A
# Method in brief: as §1
# [8] = target: T6, TnIYD M41A (Thermotoga neapolitana, UniProt B9K712, M41A); test: Active site ligand binding by quenching of FMNox fluorescence, M41A variant
# T6 sequence (B9K712 1-186 M41A): T1 sequence (B9K712 1-186) with M41A
# Method in brief: as §1
# [9] = target: T7, TnIYD Y112A/W82A/F88A (Thermotoga neapolitana, UniProt B9K712, F88A/W82A/Y112A); type: binding
# T7 sequence (B9K712 1-186 W82A/F88A/Y112A): T1 sequence (B9K712 1-186) with W82A, F88A, Y112A
# Method in brief: as §1
smiles,measurement,setting,value
"Oc1ccccc1I [2-IP, 2-iodophenol]",difference in Km values for I-Tyr and 2-IP,[1]; 25 °C,"19,000 fold"
same,difference of kcat relative to the kcat value of I-Tyr,[1]; 25 °C,2 fold
same,efficiency (kcat/Km) relative to that for iodotyrosine,[1]; 25 °C,less than 0.01%
same,Km,[1]; 25 °C,4.2 mM
same,kcat,[1]; 25 °C,0.014 ± 0.001 s⁻¹
same,increase of kcat at 60 °C relative to 25 °C,[1]; 60 °C vs 25 °C,less than 8 fold
same,Km,[1]; 60 °C,6.6 mM
same,kcat,[1]; 60 °C,0.108 ± 0.005 s⁻¹
same,kcat/Km smaller than that for I-Tyr,[1]; at both temperatures (25 °C and 60 °C),"more than 10,000 fold"
same,Kd,[2],31 ± 1 µM
"N[C@@H](Cc1ccc(O)cc1)C(=O)O [Tyr, tyrosine]",affinity of Tyr to IYD from mesophiles,[3],too weak to measure
same,Kd,[4],7.4 ± 0.2 µM
same,decrease of affinity by M41K variant relative to wt TnIYD,[4]; 25 °C,16 fold
same,Kd,[5],0.9 ± 0.1 µM
same,Kd,[2],0.45 ± 0.07 µM
same,Kd,[6],0.09 ± 0.06 µM
same,enhancement of binding by M41F variant relative to wt TnIYD,[6]; 25 °C,5 fold
same,Kd,[7],0.95 ± 0.09 µM
same,decrease of affinity by M41A/Y112A variant relative to wt TnIYD,[7]; 25 °C,2 fold
same,Kd,[8],1.6 ± 0.2 µM
same,weakening of affinity by M41A substitution relative to wt TnIYD,[8]; 25 °C,3.6 fold
same,Kd,[9],1200 ± 20 µM
same,weakening of binding by W82A/F88A/Y112A triple mutant relative to wt TnIYD,[9]; 25 °C,more than 2600 fold
